Assay results taken from ChEMBL document CHEMBL4422650, “Design and synthesis of biotinylated cardiac glycosides for probing Nur77 protein inducting pathway” (Bioorg Med Chem Lett, 2019).
Calls of active or inactive are those of the source. The calls are words filed in the database; no cut-off is given here.

Assays:
[1] = Cytotoxicity against human NIH-H460 cells assessed as cell viability at 50 nM after 48 hrs by MTT assay relative to control
[2] = species on record: Homo sapiens; assay: Induction of Nur77 expression in human NIH-H460 cells AT 20 nM after 3 hrs by Western blot analysis; type: functional, cell-based
How it was run: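 NIH-H460 cancer cells were exposed to probes at 20 nM for 3 h. Nur77 protein was detected by western blotting with an anti-Nur77 antibody. DMSO served as the blank, and the underivatized biotin linker hydrazides were the negative controls.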

[3] = target: Streptavidin (Streptomyces avidinii) (UniProt P22629); assay: Binding affinity to Streptomyces avidinii streptavidin at 1 mM after 2 hrs by HABA dye-based UV-vis spectroscopic analysis
Streptavidin (Streptomyces avidinii), sequence (P22629 whole entry): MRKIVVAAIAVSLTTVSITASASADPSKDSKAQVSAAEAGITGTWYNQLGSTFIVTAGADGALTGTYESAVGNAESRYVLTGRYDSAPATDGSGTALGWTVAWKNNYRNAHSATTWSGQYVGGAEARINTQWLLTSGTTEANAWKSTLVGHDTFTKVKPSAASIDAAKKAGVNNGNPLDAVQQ

| Compound | viability at 48 h, 0.05 µM [1] | Activity [2] | Activity [3] |
| --- | --- | --- | --- |
| C[C@@H]1O[C@@H](O[C@H]2CC[C@]3(/C=N/NC(=O)CCCC[C@@H]4SC[C@@H]5NC(=O)N[C@@H]54)[C@H]4C[C@@H](O)[C@]5(C)[C@@H](C6=CC(=O)OC6)CC[C@]5(O)[C@@H]4CC[C@]3(O)C2)[C@H](O)[C@H](O)[C@H]1O | > 90% | Active | – |
| C[C@H]1O[C@@H](O[C@H]2CC[C@]3(/C=N/NC(=O)COCCNC(=O)CCCC[C@@H]4SC[C@@H]5NC(=O)N[C@@H]54)[C@H]4C[C@@H](O)[C@]5(C)[C@@H](C6=CC(=O)OC6)CC[C@]5(O)[C@@H]4CC[C@]3(O)C2)[C@H](O)[C@H](O)[C@H]1O | > 90% | Active | – |
| C[C@H]1O[C@@H](O[C@H]2CC[C@]3(/C=N/NC(=O)COCCOCCOCCNC(=O)CCCC[C@@H]4SC[C@@H]5NC(=O)N[C@@H]54)[C@H]4C[C@@H](O)[C@]5(C)[C@@H](C6=CC(=O)OC6)CC[C@]5(O)[C@@H]4CC[C@]3(O)C2)[C@H](O)[C@H](O)[C@H]1O | > 90% | Active | – |
| C[C@@H]1O[C@@H](O[C@H]2CC[C@]3(/C=N/NC(=O)CCCCCNC(=O)CCCC[C@@H]4SC[C@@H]5NC(=O)N[C@@H]54)[C@H]4C[C@@H](O)[C@]5(C)[C@@H](C6=CC(=O)OC6)CC[C@]5(O)[C@@H]4CC[C@]3(O)C2)[C@H](O)[C@H](O)[C@H]1O | > 90% | Active | Active |
| NNC(=O)COCCOCCNC(=O)CCCC[C@@H]1SC[C@@H]2NC(=O)N[C@@H]21 | > 90% | – | – |
| C[C@H]1O[C@@H](O[C@H]2CC[C@]3(/C=N/NC(=O)CCCC[C@@H]4SC[C@@H]5NC(=O)N[C@@H]54)[C@H]4C[C@@H](O)[C@]5(C)[C@@H](C6=CC(=O)OC6)CC[C@]5(O)[C@@H]4CC[C@]3(O)C2)[C@H](O)[C@H](O)[C@H]1O | > 90% | – | – |
| C[C@H]1O[C@@H](O[C@H]2CC[C@]3(/C=N/NC(=O)COCCOCCNC(=O)CCCC[C@@H]4SC[C@@H]5NC(=O)N[C@@H]54)[C@H]4C[C@@H](O)[C@]5(C)[C@@H](C6=CC(=O)OC6)CC[C@]5(O)[C@@H]4CC[C@]3(O)C2)[C@H](O)[C@H](O)[C@H]1O | > 90% | Active | – |
| NNC(=O)CCCCCNC(=O)CCCC[C@@H]1SC[C@@H]2NC(=O)N[C@@H]21 | > 90% | – | – |
| C[C@@H]1O[C@@H](O[C@H]2CC[C@]3(/C=N/NC(=O)CNC(=O)CCCC[C@@H]4SC[C@@H]5NC(=O)N[C@@H]54)[C@H]4C[C@@H](O)[C@]5(C)[C@@H](C6=CC(=O)OC6)CC[C@]5(O)[C@@H]4CC[C@]3(O)C2)[C@H](O)[C@H](O)[C@H]1O | > 90% | Active | – |
| C[C@H]1O[C@@H](O[C@H]2CC[C@]3(/C=N/NC(=O)CCCCCNC(=O)CCCC[C@@H]4SC[C@@H]5NC(=O)N[C@@H]54)[C@H]4C[C@@H](O)[C@]5(C)[C@@H](C6=CC(=O)OC6)CC[C@]5(O)[C@@H]4CC[C@]3(O)C2)[C@H](O)[C@H](O)[C@H]1O | > 90% | Active | – |
| C[C@H]1O[C@@H](O[C@H]2CC[C@]3(C=O)[C@H]4C[C@@H](O)[C@]5(C)[C@@H](C6=CC(=O)OC6)CC[C@]5(O)[C@@H]4CC[C@]3(O)C2)[C@H](O)[C@H](O)[C@H]1O | – | Active | – |
| C[C@@H]1O[C@@H](O[C@H]2CC[C@]3(/C=N/NC(=O)CCCNC(=O)CCCC[C@@H]4SC[C@@H]5NC(=O)N[C@@H]54)[C@H]4C[C@@H](O)[C@]5(C)[C@@H](C6=CC(=O)OC6)CC[C@]5(O)[C@@H]4CC[C@]3(O)C2)[C@H](O)[C@H](O)[C@H]1O | > 90% | Active | – |
| C[C@@H]1O[C@@H](O[C@H]2CC[C@]3(/C=N/NC(=O)COCCOCCOCCNC(=O)CCCC[C@@H]4SC[C@@H]5NC(=O)N[C@@H]54)[C@H]4C[C@@H](O)[C@]5(C)[C@@H](C6=CC(=O)OC6)CC[C@]5(O)[C@@H]4CC[C@]3(O)C2)[C@H](O)[C@H](O)[C@H]1O | > 90% | Active | – |
| C[C@@H]1O[C@@H](O[C@H]2CC[C@]3(/C=N/NC(=O)CCCCCCCNC(=O)CCCC[C@@H]4SC[C@@H]5NC(=O)N[C@@H]54)[C@H]4C[C@@H](O)[C@]5(C)[C@@H](C6=CC(=O)OC6)CC[C@]5(O)[C@@H]4CC[C@]3(O)C2)[C@H](O)[C@H](O)[C@H]1O | > 90% | Active | – |
| C[C@@H]1O[C@@H](O[C@H]2CC[C@]3(/C=N/NC(=O)COCCNC(=O)CCCC[C@@H]4SC[C@@H]5NC(=O)N[C@@H]54)[C@H]4C[C@@H](O)[C@]5(C)[C@@H](C6=CC(=O)OC6)CC[C@]5(O)[C@@H]4CC[C@]3(O)C2)[C@H](O)[C@H](O)[C@H]1O | > 90% | – | – |
| C[C@@H]1O[C@@H](O[C@H]2CC[C@]3(/C=N/NC(=O)COCCOCCNC(=O)CCCC[C@@H]4SC[C@@H]5NC(=O)N[C@@H]54)[C@H]4C[C@@H](O)[C@]5(C)[C@@H](C6=CC(=O)OC6)CC[C@]5(O)[C@@H]4CC[C@]3(O)C2)[C@H](O)[C@H](O)[C@H]1O | > 90% | Active | – |
| C[C@H]1O[C@@H](O[C@H]2CC[C@]3(/C=N/NC(=O)CNC(=O)CCCC[C@@H]4SC[C@@H]5NC(=O)N[C@@H]54)[C@H]4C[C@@H](O)[C@]5(C)[C@@H](C6=CC(=O)OC6)CC[C@]5(O)[C@@H]4CC[C@]3(O)C2)[C@H](O)[C@H](O)[C@H]1O | > 90% | Active | – |
| C[C@H]1O[C@@H](O[C@H]2CC[C@]3(/C=N/NC(=O)CCCCCCCNC(=O)CCCC[C@@H]4SC[C@@H]5NC(=O)N[C@@H]54)[C@H]4C[C@@H](O)[C@]5(C)[C@@H](C6=CC(=O)OC6)CC[C@]5(O)[C@@H]4CC[C@]3(O)C2)[C@H](O)[C@H](O)[C@H]1O | > 90% | Active | Active |
| C[C@H]1O[C@@H](O[C@H]2CC[C@]3(/C=N/NC(=O)CCCNC(=O)CCCC[C@@H]4SC[C@@H]5NC(=O)N[C@@H]54)[C@H]4C[C@@H](O)[C@]5(C)[C@@H](C6=CC(=O)OC6)CC[C@]5(O)[C@@H]4CC[C@]3(O)C2)[C@H](O)[C@H](O)[C@H]1O | > 90% | Active | – |
| C[C@@H]1O[C@@H](O[C@H]2CC[C@]3(C=O)[C@H]4C[C@@H](O)[C@]5(C)[C@@H](C6=CC(=O)OC6)CC[C@]5(O)[C@@H]4CC[C@]3(O)C2)[C@H](O)[C@H](O)[C@H]1O | – | Active | – |
